Laboratory results taken from PMC3900297 (Biotechnology and applied biochemistry, 2013).
Where “and” joins values, the source holds several entries; their conditions need not be identical. Equal entries are not always repeated. Where two headings read alike, the source gives them in different places.

Columns and labels:
CYP261D1 (P450-PE36) = test: absorbance spectral titration; assay type: binding, Moritella sp. PE36; conditions: 0.1 M Na-Hepes pH 7.4, 0.5 mM EDTA, 25 °C, ambient pressure
In short: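 Recombinant His-tagged enzyme was expressed with […] and 0.5 mM IPTG for 48 h at 30 °C, then Ni-NTA purified. (+) and (−) forms were separated on cation-exchange and DEAE resins and dialyzed into Hepes/glycerol/KCl/TCEP. Titration spectra were taken in a stirred, thermostated cell and analysed by PCA/SVD against high-spin, low-spin and P420 standards. Spin-state changes were fitted to the tight-binding (square-root) equation.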

CYP261C1 (P450-SS9) = biological target: T1, CYP261C1 (P450-SS9) (Photobacterium profundum, UniProt Q6LGK6); test: absorbance spectral titration; assay type: binding; conditions: μM
T1 sequence (Q6LGK6 1-480): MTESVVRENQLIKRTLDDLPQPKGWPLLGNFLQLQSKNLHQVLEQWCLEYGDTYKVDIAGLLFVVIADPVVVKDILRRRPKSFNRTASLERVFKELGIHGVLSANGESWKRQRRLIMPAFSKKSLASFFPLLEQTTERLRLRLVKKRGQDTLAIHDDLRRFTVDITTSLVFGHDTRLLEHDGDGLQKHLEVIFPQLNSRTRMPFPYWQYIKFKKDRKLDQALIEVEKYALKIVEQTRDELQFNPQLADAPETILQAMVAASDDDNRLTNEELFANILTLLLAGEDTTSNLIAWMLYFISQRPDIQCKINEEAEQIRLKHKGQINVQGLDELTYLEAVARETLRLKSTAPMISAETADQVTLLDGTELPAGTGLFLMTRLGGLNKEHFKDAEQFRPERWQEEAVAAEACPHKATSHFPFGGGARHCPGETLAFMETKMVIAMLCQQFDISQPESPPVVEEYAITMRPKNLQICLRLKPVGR
In short: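 Recombinant CYP261C1 expressed in E. coli TOPP3, Ni-NTA purified, then separated into (+) and (−) forms on cation/anion exchange. Fatty-acid titrations tracked by absorbance spectra at 25 °C in 0.1 M Na-Hepes pH 7.4 with 0.5 mM EDTA. Spectral series underwent PCA, with least-squares fitting to high-spin, low-spin and P420 standards. Kd came from the tight-binding (square-root) equation.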

Kd (CYP261D1 (P450-PE36); read-out: Myristic acid / KD, (+) conformer) [µM]	Kd (CYP261D1 (P450-PE36); read-out: Myristic acid / KD, (−) conformer) [µM]	Kd (CYP261C1 (P450-SS9); Myristic acid / KD)	Compound	Kd (CYP261D1 (P450-PE36); read-out: Arachidonic acid / KD, (+) conformer) [µM]	Kd (CYP261D1 (P450-PE36); read-out: Arachidonic acid / KD, (−) conformer) [µM]	Kd (CYP261C1 (P450-SS9); Arachidonic acid / KD)
			CCCCC/C=C\C/C=C\C/C=C\C/C=C\CCCC(=O)O [Arachidonic acid]	3.1 ± 0.6	8.9 ± 2.2	9.7 µM and 10.4 µM
2.4 ± 0.7	3 ± 1	8.1 µM and 3.6 µM	CCCCCCCCCCCCCC(=O)O [Myristic acid]			
